Results reported in PMC4115637 (Pharmacology Research & Perspectives, 2014).
Changes are numbered by the printed parent chain.

Key:
human TRPA1 = human TRPA1 (Homo sapiens, UniProt O75762); experiment: Calcium flux in HEK-293 cells overexpressing TRPA1; assay type: cell-based; conditions: concentrations up to 1 mmol/L
human TRPM8 = human TRPM8 (Homo sapiens, UniProt Q7Z2W7); experiment: Calcium flux in HEK-293 cells overexpressing TRPM8; assay type: cell-based; conditions: concentrations up to 1 mmol/L
human TRPM8, sequence (Q7Z2W7 whole entry): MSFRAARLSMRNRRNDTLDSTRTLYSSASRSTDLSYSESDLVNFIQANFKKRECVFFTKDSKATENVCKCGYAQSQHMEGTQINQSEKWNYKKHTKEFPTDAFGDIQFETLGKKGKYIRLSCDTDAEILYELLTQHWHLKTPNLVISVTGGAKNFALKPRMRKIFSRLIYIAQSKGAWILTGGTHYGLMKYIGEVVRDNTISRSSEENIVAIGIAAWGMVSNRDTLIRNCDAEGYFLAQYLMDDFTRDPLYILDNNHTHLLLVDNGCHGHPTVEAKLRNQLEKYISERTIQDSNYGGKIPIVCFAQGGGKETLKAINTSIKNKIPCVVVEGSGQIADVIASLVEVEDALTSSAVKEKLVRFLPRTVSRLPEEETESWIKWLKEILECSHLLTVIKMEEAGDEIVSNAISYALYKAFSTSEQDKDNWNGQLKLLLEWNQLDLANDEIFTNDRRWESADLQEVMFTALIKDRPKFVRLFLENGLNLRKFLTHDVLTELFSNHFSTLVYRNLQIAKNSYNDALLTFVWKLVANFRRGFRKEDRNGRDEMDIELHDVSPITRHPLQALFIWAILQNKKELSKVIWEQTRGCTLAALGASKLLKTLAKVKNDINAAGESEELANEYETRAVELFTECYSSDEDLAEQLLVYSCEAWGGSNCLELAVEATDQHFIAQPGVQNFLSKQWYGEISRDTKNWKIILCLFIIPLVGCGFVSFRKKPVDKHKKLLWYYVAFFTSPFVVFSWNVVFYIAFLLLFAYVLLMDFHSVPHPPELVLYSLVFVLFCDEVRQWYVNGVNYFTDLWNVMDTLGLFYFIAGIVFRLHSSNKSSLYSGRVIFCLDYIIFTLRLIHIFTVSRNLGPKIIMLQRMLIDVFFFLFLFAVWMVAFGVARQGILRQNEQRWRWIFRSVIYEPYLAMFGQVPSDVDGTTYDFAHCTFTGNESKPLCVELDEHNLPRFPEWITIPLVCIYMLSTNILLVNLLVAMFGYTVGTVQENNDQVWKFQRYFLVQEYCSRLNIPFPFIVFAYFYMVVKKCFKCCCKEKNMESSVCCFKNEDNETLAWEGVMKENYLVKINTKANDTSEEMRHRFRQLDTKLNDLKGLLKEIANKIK

human TRPV3 [1] = molecular target: T1, human TRPV3 (Homo sapiens, UniProt Q8NET8); experiment: Whole-cell recordings in TRPV3-overexpressing HEK-293 cells; assay type: cell-based; conditions: 250 μmol/L, 500 μmol/L, 1 mmol/L; negative holding potential
T1 sequence (Q8NET8 1-790): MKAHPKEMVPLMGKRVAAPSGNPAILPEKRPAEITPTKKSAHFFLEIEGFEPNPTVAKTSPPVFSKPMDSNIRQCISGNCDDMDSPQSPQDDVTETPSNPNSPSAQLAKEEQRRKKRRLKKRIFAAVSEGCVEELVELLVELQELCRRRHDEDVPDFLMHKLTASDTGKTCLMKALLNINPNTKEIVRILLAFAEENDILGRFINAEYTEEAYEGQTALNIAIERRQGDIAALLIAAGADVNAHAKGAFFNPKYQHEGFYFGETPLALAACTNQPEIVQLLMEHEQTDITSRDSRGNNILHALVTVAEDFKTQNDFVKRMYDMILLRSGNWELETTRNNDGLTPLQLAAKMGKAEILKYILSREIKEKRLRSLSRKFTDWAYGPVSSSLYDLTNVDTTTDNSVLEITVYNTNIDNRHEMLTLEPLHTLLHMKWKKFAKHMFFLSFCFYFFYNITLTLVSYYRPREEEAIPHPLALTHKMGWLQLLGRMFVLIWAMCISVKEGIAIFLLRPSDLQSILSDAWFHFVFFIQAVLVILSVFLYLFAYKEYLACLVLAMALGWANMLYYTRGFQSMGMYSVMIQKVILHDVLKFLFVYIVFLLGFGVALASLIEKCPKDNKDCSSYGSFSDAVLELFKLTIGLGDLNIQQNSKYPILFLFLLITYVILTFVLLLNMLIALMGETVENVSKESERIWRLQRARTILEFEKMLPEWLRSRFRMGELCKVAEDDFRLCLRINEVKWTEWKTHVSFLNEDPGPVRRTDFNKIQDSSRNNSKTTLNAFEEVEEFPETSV
Outline: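 HEK-293 cells stably overexpressing human TRPV3 were plated on concanavalin A-coated coverslips and used within 24 h. Whole-cell voltage clamp at −60 or −70 mV with 3–5 MΩ pipettes. External saline: NaCl/KCl/MgCl2/HEPES/glucose/2 mmol/L CaCl2, pH 7.4. CsCl/EGTA internal, pH 7.3. Test compound was perfused or injected, with a fresh cell for each recording. Peak versus basal inward current was compared by one-tailed paired t-test.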

TRPV3-H426N = molecular target: T2, TRPV3-H426N (Homo sapiens, UniProt Q8NET8, H426N); experiment: Calcium flux in HEK-293 cells transiently transfected with TRPV3-H426N; assay type: cell-based
T2 sequence (Q8NET8 1-790 H426N): T1 sequence (Q8NET8 1-790) with H426N

TRPV3-R696K = molecular target: T3, TRPV3-R696K (Homo sapiens, UniProt Q8NET8, R696K); experiment: Calcium flux in HEK-293 cells transiently transfected with TRPV3-R696K; assay type: cell-based; conditions: 100 μmol/L carvacrol, 100 μmol/L 2-APB, 100 and 200 μmol/L drofenine
T3 sequence (Q8NET8 1-790 R696K): T1 sequence (Q8NET8 1-790) with R696K

TRPV3 in HaCaT cells = molecular target: T4, TRPV3 in HaCaT cells (Homo sapiens, UniProt Q8NET8); experiment: Calcium flux in HaCaT cells; assay type: cell-based
T4 sequence (Q8NET8 1-790): T1 sequence (Q8NET8 1-790)

human TRPV3 [2] = molecular target: T1, human TRPV3; experiment: Re-evaluation of screening hits as TRPV3 agonists; assay type: cell-based; conditions: Table 1
[3] = tested on: neomycin-induced hair cell loss; conditions: ref Coffin et al. [2010]; cited from earlier work

human TRPA1, sequence (O75762 whole entry): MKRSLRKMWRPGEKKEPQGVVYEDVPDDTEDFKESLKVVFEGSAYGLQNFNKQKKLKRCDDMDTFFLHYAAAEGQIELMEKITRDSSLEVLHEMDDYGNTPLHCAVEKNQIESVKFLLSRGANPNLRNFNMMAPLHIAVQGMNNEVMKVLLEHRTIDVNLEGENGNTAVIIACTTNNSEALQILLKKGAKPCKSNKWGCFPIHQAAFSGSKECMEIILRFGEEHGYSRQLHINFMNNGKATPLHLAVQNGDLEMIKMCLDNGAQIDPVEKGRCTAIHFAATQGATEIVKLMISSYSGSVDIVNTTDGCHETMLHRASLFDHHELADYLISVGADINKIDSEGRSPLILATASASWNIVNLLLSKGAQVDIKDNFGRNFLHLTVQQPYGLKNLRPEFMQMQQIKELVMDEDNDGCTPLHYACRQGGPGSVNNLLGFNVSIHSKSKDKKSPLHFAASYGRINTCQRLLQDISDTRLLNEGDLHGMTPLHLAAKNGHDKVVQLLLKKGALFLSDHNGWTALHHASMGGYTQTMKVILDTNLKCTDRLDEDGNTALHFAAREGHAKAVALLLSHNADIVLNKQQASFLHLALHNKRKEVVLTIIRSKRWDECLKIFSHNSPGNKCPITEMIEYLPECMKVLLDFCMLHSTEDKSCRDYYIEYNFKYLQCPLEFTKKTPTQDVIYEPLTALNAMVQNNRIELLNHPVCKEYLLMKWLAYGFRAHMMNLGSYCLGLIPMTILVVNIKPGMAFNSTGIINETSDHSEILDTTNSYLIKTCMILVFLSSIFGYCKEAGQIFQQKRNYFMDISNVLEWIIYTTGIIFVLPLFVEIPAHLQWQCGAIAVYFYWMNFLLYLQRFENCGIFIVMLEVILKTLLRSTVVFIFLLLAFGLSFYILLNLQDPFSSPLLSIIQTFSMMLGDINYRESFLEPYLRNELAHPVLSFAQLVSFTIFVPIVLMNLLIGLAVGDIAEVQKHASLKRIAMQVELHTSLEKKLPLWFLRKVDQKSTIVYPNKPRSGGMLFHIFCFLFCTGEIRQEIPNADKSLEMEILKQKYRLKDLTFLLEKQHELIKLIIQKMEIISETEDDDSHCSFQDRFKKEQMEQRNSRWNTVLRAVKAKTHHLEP

Compound: CCN(CC)CCOC(=O)C(c1ccccc1)C1CCCCC1 (stereo not shown) [drofenine]
- activation of TRPA1 (human TRPA1): not observed
- activation of TRPM8 (human TRPM8): not observed
- inward currents (human TRPV3 [1]): dose-dependently induced inward currents
- calcium flux in TRPV3-H426N relative to TRPV3-WT (TRPV3-H426N; agonist 100 μmol/L): reduced activation relative to TRPV3-WT
- calcium flux in TRPV3-H426N relative to TRPV3-WT (TRPV3-H426N; agonist 200 μmol/L): did not reduce TRPV3 activation
- calcium flux in TRPV3-R696K (TRPV3-R696K): diminished-to-no-function
- EC50 (TRPV3 in HaCaT cells): 605 µM
- maximum change in fluorescence relative to ionomycin (TRPV3 in HaCaT cells; HaCaT cells): ~80%
- Comment(s): re-evaluation as TRPV3 agonist (human TRPV3 [2]): TRPV3-selective agonist
- effect on neomycin-induced hair cell loss [3]: inhibitor of neomycin-induced hair cell loss
